The source made the active and inactive calls. The rule behind the calls is not given here.
What was measured:
Histone deacetylase HD2 = target: T1, Histone deacetylase HD2 (Zea mays, UniProt Q94F81); experiment: Inhibition of maize HD2
T1 sequence (Q94F81 whole entry): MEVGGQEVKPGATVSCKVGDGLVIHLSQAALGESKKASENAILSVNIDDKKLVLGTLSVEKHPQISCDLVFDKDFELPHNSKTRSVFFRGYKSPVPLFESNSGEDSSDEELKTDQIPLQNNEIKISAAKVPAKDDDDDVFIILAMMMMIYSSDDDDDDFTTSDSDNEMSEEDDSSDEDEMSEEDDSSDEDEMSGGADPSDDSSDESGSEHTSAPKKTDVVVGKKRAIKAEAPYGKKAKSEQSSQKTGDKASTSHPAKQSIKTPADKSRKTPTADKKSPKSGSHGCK

Histone deacetylase HD1B = Histone deacetylase HD1B (Zea mays, UniProt Q9ZTP8); experiment: Inhibition of maize HD1B
Sequence of Histone deacetylase HD1B (Q9ZTP8 whole entry): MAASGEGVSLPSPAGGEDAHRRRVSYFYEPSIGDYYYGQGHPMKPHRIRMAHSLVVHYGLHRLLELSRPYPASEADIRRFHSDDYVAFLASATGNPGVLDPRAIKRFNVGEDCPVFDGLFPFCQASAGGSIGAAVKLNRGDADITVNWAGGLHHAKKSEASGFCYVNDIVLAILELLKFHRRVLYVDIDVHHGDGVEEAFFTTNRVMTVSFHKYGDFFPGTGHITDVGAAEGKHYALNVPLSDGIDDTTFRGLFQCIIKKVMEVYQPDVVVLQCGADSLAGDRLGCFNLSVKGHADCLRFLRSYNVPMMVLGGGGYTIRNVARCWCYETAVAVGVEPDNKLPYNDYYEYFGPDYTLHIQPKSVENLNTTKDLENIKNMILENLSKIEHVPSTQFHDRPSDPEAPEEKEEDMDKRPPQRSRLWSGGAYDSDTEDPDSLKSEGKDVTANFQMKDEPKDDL

Zea mays [1] = experiment: Selectivity for HD1A class II HDAC over HD1B class I HDAC
U-937 [2] = experiment: Induction of apoptosis in U937 cells at 5 uM by AnnexinV/PI double staining; type: functional, Homo sapiens
In short: (§1)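 U937 cells exposed 48 h at 1 or 5 µM; apoptosis read by Annexin V/propidium iodide double staining and FACS.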

U-937 [3] = experiment: Induction of granulocytic differentiation of U937 cells measured as CD11c expression level after 48 hrs at 1 uM; type: functional, Homo sapiens
In short: (§2)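 Granulocytic differentiation: U937 cells treated 48 h at 1 or 5 µM, stained with PE-conjugated anti-CD11c (PE mouse IgG1 control) 30 min at 4 °C in dark, resuspended in PBS with PI 0.25 µg/mL; FACS, PI-positive cells excluded; percent CD11c-positive PI-negative cells reported.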

U-937 [4] = experiment: Induction of granulocytic differentiation of U937 cells measured as CD11c expression level after 48 hrs at 5 uM; type: functional, Homo sapiens; in short: as §2
U-937 [5] = experiment: Cell cycle arrest in U937 cells by accumulation at S/G2/M phase at 5 uM after 24 hrs; conditions: Homo sapiens
[6] = target: T2, Histone deacetylase HD2 (Zea mays) (UniProt Q94F81); experiment: Inhibition of maize HD2 at 20.9 uM
T2 sequence (whole entry): T1 sequence (Q94F81 whole entry)

[7] = target: Histone deacetylase HD1B (Zea mays) (UniProt Q9ZTP8); experiment: Inhibition of maize HD1B at 20.9 uM
Sequence of Histone deacetylase HD1B (Zea mays) (Q9ZTP8 as listed by the source): as the sequence (Q9ZTP8 whole entry) above

Zea mays [8] = experiment: Inhibition of maize HD1A at 20.9 uM
[9] = target: Histone deacetylase 1 (Homo sapiens) (UniProt Q13547); experiment: Inhibition of HDAC1 in U937 cell at 5 uM; conditions: U-937
Sequence of Histone deacetylase 1 (Homo sapiens) (Q13547 whole entry): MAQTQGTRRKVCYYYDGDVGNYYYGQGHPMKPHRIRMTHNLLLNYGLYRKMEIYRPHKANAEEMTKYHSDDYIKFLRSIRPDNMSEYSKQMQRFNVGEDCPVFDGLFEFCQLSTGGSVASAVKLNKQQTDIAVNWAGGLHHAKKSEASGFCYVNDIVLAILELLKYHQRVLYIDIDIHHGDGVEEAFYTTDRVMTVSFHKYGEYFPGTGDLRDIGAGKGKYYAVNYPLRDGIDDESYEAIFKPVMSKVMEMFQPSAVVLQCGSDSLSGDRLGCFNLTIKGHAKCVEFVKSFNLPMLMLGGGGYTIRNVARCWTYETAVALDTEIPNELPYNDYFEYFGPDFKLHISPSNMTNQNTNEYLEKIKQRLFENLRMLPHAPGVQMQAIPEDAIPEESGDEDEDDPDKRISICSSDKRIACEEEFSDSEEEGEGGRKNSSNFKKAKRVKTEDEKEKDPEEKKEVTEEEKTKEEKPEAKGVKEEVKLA
In short: (§3)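 HDAC1 immunoprecipitated overnight at 4 °C from U937 lysates (1000 µg extract, anti-HDAC1; IgG negative control); 10 µL IP incubated overnight at 37 °C with 120 000 CPM [3H]acetyl-histone H4 peptide on streptavidin beads in HDAC buffer ± inhibitor (5 µM); released radioactivity by scintillation counting; quadruplicate.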

U-937 [10] = experiment: Induction of H3 histone acetylation in U937 cells by Western blot analysis at 5 uM; type: functional, cell-based; conditions: Homo sapiens
[11] = target: Histone deacetylase 4 (Homo sapiens) (UniProt P56524); experiment: Inhibition of HDAC4 in ZR75.1 cell at 5 uM; conditions: ZR-75-1
Sequence of Histone deacetylase 4 (Homo sapiens) (P56524 whole entry): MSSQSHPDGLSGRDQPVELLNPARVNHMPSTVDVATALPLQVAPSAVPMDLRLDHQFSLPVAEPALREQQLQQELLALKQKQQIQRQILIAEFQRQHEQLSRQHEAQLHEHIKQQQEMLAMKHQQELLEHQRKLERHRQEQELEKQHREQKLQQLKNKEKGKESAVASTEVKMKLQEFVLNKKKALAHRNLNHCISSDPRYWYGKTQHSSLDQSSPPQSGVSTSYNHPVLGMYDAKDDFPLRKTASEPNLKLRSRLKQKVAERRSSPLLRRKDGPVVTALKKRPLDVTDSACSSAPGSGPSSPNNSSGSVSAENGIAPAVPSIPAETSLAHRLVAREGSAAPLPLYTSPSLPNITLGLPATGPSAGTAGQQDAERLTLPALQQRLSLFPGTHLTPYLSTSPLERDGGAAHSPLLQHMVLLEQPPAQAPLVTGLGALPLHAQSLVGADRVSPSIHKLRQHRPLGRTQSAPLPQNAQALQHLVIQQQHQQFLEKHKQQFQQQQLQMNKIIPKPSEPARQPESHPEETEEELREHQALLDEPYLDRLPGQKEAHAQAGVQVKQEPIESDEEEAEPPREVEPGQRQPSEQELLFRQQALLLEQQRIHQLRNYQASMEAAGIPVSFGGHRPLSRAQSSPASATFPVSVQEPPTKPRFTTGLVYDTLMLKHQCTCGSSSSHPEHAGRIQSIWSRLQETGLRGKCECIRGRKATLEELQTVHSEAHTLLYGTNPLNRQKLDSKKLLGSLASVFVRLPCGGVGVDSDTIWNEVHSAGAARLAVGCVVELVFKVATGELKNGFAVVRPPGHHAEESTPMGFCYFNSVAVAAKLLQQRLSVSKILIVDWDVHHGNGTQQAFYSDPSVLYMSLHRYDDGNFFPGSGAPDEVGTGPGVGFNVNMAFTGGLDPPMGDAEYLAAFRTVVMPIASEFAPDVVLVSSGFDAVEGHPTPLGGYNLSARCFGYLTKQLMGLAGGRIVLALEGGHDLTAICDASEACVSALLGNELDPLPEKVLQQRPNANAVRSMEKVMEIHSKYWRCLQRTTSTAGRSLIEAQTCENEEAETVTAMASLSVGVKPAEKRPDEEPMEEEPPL
In short: as §3, with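 “HDAC4” for “HDAC1”, “ZR-75.1 breast cancer” for “U937”, “anti-HDAC4;” for “anti-HDAC1;”, “µM);” for “µM); released radioactivity by”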

Histone deacetylase 1 = Histone deacetylase 1 (Mus musculus, UniProt O09106); experiment: Inhibition of mouse HDAC1
Sequence of Histone deacetylase 1 (O09106 whole entry): as the sequence (Q13547 whole entry) above, with R8K, D399E, E424D counted along it

U-937 [12] = experiment: Induction of alpha-tubulin acetylation in U937 cells by Western blot analysis; type: functional, cell-based; conditions: Homo sapiens
In short: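 Western blot of U937 total protein extracts (25 µg) on 10% polyacrylamide gel, probed for acetylated alpha-tubulin (1:500); total ERKs used as loading control.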

U-937 [13] = experiment: Induction of apoptosis in U937 cells at 1 uM by AnnexinV/PI double satining; type: functional, Homo sapiens; in short: as §1
U-937 [14] = experiment: Cell cycle arrest in U937 cells by accumulation at G1 phase at 5 uM after 24 hrs; type: functional, cell-based; conditions: Homo sapiens
In short: (§4)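 U937 cells (RPMI, 10% FCS, kept at 200 000 cells/mL) treated 24 h at 1 or 5 µM (DMSO stocks); 2.5 × 10^5 cells resuspended in hypotonic buffer (0.1% Triton X-100, 0.1% sodium citrate, 50 µg/mL PI, RNAse A), 30 min dark; DNA content by flow cytometry; experiments performed three times.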

U-937 [15] = experiment: Antiproliferative activity against U937 cells at 5 uM; type: functional, cell-based; conditions: Homo sapiens
In short: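 U937 cells seeded at 200 000 cells/mL in RPMI/10% FCS with vehicle or inhibitor at 5 µM; living cells counted every 24 h by Trypan Blue exclusion; data plotted after three days; triplicate.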

U-937 [16] = experiment: Cell cycle arrest in U937 cells by accumulation at G1 phase at 1 uM after 24 hrs; type: functional, cell-based; conditions: Homo sapiens; in short: as §4

SMILES: O=C(CCCCSc1nc(CCc2ccccc2)cc(=O)[nH]1)NO
- IC50 (Histone deacetylase HD2): 0.04 µM
- IC50 (Histone deacetylase HD1B): 0.046 µM

SMILES: O=C(CCCCCCSc1nc(O)cc(-c2ccccc2)n1)NO
- Selectivity ratio (Zea mays [1]): > 3

SMILES: O=C(CCCCCSc1nc(C(c2ccccc2)c2ccccc2)cc(=O)[nH]1)NO
- IC50 (Histone deacetylase HD2): 0.052 µM
- IC50 (Histone deacetylase HD1B): 0.058 µM

SMILES: O=C(CCCSc1nc(O)cc(CCc2ccccc2)n1)NO
- IC50 (Histone deacetylase HD2): 0.205 µM
- IC50 (Histone deacetylase HD1B): 0.17 µM

SMILES: COC(c1ccccc1)c1cc(O)nc(SCCCCCC(=O)NO)n1 (stereo not drawn)
- IC50 (Histone deacetylase HD2): 0.082 µM
- IC50 (Histone deacetylase HD1B): 0.079 µM

SMILES: O=C(CCCSc1nc(O)cc(-c2ccccc2)n1)NO
- IC50 (Histone deacetylase HD2): 0.027 µM
- IC50 (Histone deacetylase HD1B): 0.031 µM

SMILES: O=C(CCCCCCCSc1nc(CCc2ccccc2)cc(=O)[nH]1)NO
- IC50 (Histone deacetylase HD2): 0.09 µM
- IC50 (Histone deacetylase HD1B): 0.062 µM

SMILES: O=C(CCCCCCC(=O)Nc1ccccc1)NO [VORINOSTAT]
- Activity (U-937 [2]): 98%
- Activity (U-937 [3]): 48%
- Activity (U-937 [4]): 32%
- Activity (U-937 [5]): Active

SMILES: O=C(CCCCCSc1nc(C2(c3ccccc3)CC2)cc(=O)[nH]1)NO
- IC50 (Histone deacetylase HD2): 0.062 µM
- IC50 (Histone deacetylase HD1B): 0.047 µM

SMILES: O=C(/C=C/Sc1nc(O)cc(-c2ccccc2)n1)NO
- inhibition [6]: 0%
- inhibition [7]: 0%
- inhibition (Zea mays [8]): 0%

SMILES: O=C(CCCCSc1nc(-c2ccccc2)cc(=O)[nH]1)NO
- inhibition [9]: 46%
- Activity (U-937 [2]; Homo sapiens): inactive
- Activity (U-937 [10]): Active
- inhibition [11]: 0%
- IC50 (Histone deacetylase HD2): 0.008 µM
- IC50 (Histone deacetylase HD1B): 0.01 µM
- IC50 (Histone deacetylase 1): 0.04 µM
- Activity (U-937 [12]): Active

SMILES: O=C(CCCCCCSc1nc(-c2ccccc2)cc(=O)[nH]1)NO
- IC50 (Histone deacetylase HD2): 0.038 µM
- IC50 (Histone deacetylase HD1B): 0.048 µM

SMILES: CC(/C=C/C(=O)NO)=C\[C@@H](C)C(=O)c1ccc(N(C)C)cc1 [TRICHOSTATIN]
- IC50 (Histone deacetylase HD1B): 0.0004 µM

SMILES: O=C(CCCCCSc1nc(O)cc(C(c2ccccc2)c2ccccc2)n1)NO
- Activity (U-937 [2]; Homo sapiens): inactive

SMILES: O=C(CCCCCCCSc1nc(O)cc(-c2ccccc2)n1)NO
- Selectivity ratio (Zea mays [1]): > 3

SMILES: CC(c1ccccc1)c1cc(=O)[nH]c(SCCCCCC(=O)NO)n1 (stereo not drawn)
- IC50 (Histone deacetylase HD2): 0.009 µM
- IC50 (Histone deacetylase HD1B): 0.092 µM
- IC50 (Histone deacetylase 1): 0.121 µM

SMILES: O=C(/C=C/c1ccccc1CSc1nc(O)cc(-c2ccccc2)n1)NO
- IC50 (Histone deacetylase HD2): 0.367 µM
- IC50 (Histone deacetylase HD1B): 0.78 µM

SMILES: O=C(/C=C/c1cccc(CSc2nc(O)cc(Cc3ccccc3)n2)c1)NO
- Activity (U-937 [2]; Homo sapiens): inactive
- Activity (U-937 [13]): 8%
- IC50 (Histone deacetylase HD2): 0.041 µM
- IC50 (Histone deacetylase HD1B): 0.042 µM
- IC50 (Histone deacetylase 1): 0.09 µM

SMILES: O=C(/C=C/c1cccc(CSc2nc(O)cc(-c3ccccc3)n2)c1)NO
- Activity (U-937 [14]): Active
- Activity (U-937 [2]; Homo sapiens): inactive
- Activity (U-937 [10]): Active
- Activity (U-937 [15]): Active
- IC50 (Histone deacetylase HD2): 0.017 µM
- IC50 (Histone deacetylase HD1B): 0.064 µM
- IC50 (Histone deacetylase 1): 0.057 µM
- Activity (U-937 [16]): Active
- Activity (U-937 [4]): 33%

SMILES: O=C(CCSc1nc(O)cc(CCc2ccccc2)n1)NO
- IC50 (Histone deacetylase HD2): 0.037 µM
- IC50 (Histone deacetylase HD1B): 0.06 µM

SMILES: O=C(/C=C/Sc1nc(O)cc(CCc2ccccc2)n1)NO
- IC50 (Histone deacetylase HD2): 41 µM
- IC50 (Histone deacetylase HD1B): 96 µM

SMILES: O=C(/C=C/c1ccccc1CSc1nc(O)cc(Cc2ccccc2)n1)NO
- IC50 (Histone deacetylase HD2): 0.76 µM
- IC50 (Histone deacetylase HD1B): 1.06 µM

SMILES: O=C(/C=C/c1ccc(CSc2nc(O)cc(-c3ccccc3)n2)cc1)NO
- Activity (U-937 [14]): Active
- inhibition [9]: 94%
- Activity (U-937 [2]; Homo sapiens): inactive
- Activity (U-937 [10]): Active
- inhibition [11]: 14%
- Activity (U-937 [13]): 8.8%
- Activity (U-937 [15]): Active
- Activity (U-937 [3]): 42.5%
- IC50 (Histone deacetylase HD2): 0.023 µM
- IC50 (Histone deacetylase HD1B): 0.112 µM
- IC50 (Histone deacetylase 1): 0.034 µM
- Activity (U-937 [4]): 46%

SMILES: O=C(/C=C/c1ccc(CSc2nc(O)cc(Cc3ccccc3)n2)cc1)NO
- Activity (U-937 [2]; Homo sapiens): inactive
- Activity (U-937 [3]): 30%
- IC50 (Histone deacetylase HD2): 0.08 µM
- IC50 (Histone deacetylase HD1B): 0.073 µM
- IC50 (Histone deacetylase 1): 0.11 µM
- Activity (U-937 [4]): 33%

SMILES: CCC(c1ccccc1)c1cc(=O)[nH]c(SCCCCCC(=O)NO)n1 (stereo not drawn)
- IC50 (Histone deacetylase HD2): 0.032 µM
- IC50 (Histone deacetylase HD1B): 0.031 µM

SMILES: O=C(CCSc1nc(-c2ccccc2)cc(=O)[nH]1)NO
- IC50 (Histone deacetylase HD2): 0.822 µM
- IC50 (Histone deacetylase HD1B): 0.89 µM

SMILES: O=C(CCCCCSc1nc(Cc2ccccc2)cc(=O)[nH]1)NO
- Activity (U-937 [2]; Homo sapiens): inactive
- IC50 (Histone deacetylase HD1B): 0.018 µM
- IC50 (Histone deacetylase 1): 0.103 µM
- Activity (U-937 [4]): 30%

SMILES: O=C(CCCCCSc1nc(-c2ccccc2)cc(=O)[nH]1)NO
- Selectivity ratio (Zea mays [1]): > 3
- IC50 (Histone deacetylase HD1B): 0.019 µM

SMILES: O=C(CCCCSc1nc(O)cc(CCc2ccccc2)n1)NO
- Selectivity ratio (Zea mays [1]): > 3

SMILES: O=C(CCCCCCCSc1nc(-c2ccccc2)cc(=O)[nH]1)NO
- IC50 (Histone deacetylase HD2): 0.042 µM
- IC50 (Histone deacetylase HD1B): 0.089 µM

SMILES: O=C(CCCCCCSc1nc(CCc2ccccc2)cc(=O)[nH]1)NO
- IC50 (Histone deacetylase HD2): 0.083 µM
- IC50 (Histone deacetylase HD1B): 0.062 µM
